Data set [1] deals with Leishmania donovani. The data set can be described thus: Antileishmanial against of Leishmania donovani LV9 intramacrophage amastigotes infected in mouse RAW 264.7 cells after 48 hrs by SYBR1 green-based qPCR analysis. The data set is classed as functional, cell-based. As to conditions: LV9, RAW264.7, 48 h. A general note: Real-time PCR tracks product formation cycle by cycle.

The nature of data set [2]: Cytotoxicity against mouse RAW264.7 cells assessed as cell growth inhibition after 72 hrs by Alamar blue dye-based assay. It is filed as toxicity. The method, boiled down:
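RAW 264.7 cells in DMEM with 10% heat-inactivated FBS were seeded at 5×10³ cells/well and incubated 24 h at 37 °C, 5% CO2. The medium was then replaced with fresh DMEM containing compound.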
(In general: The colour change of resazurin is a common sign of viable cells or microbes.)

Data set [3] concerns Leishmania donovani. The experiment in a line: Antileishmanial against of Leishmania donovani LV9 axenic amastigotes after 72 hrs by SYBR1 green-based qPCR analysis. It is filed as functional. The conditions noted are these: LV9, 72 h. The method in brief:
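Axenic amastigotes were grown at 37 °C under 5% CO2, in medium at pH 5.5 containing glucose, glutamine, trypticase peptone, haemin and 20% FBS. Parasite load was read by SYBR green I fluorescence in a qPCR instrument and converted against a standard range of known parasite densities.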

Data set [4] concerns Trypanosoma brucei gambiense. The data set can be described thus: Antitrypanosomal against bloostream forms of Trypanosoma brucei gambiense FeoITMAP/1893 trypomastigotes after 72 hrs in the dark by resazurin assay. The data set is classed as functional. The conditions noted are these: FeoITMAP/1893, 72 h. The method, boiled down: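 Bloodstream trypanosomes were seeded at 4×10⁴/mL with compound dilutions in supplemented medium containing NaHCO3, hypoxanthine, bathocuproine, thymidine and 2-mercaptoethanol. Incubation was 72 h.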

Data set [5] in a line: Selectivity index, ratio of CC50 for mouse RAW 264.7 cells to IC50 for Leishmania donovani LV9 intramacrophage amastigotes infected in mouse RAW 264.7 cells. It is filed as functional. The method, boiled down: (§1)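 Selectivity index is the CC50 on RAW 264.7 cells divided by the IC50 on the parasite.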
Data set [6] in a line: Selectivity index, ratio of CC50 for mouse RAW 264.7 cells to IC50 for Leishmania donovani LV9 axenic amastigotes. The data set is classed as functional. The method in brief:
as §1

Data set [7] can be described thus: Selectivity index, ratio of CC50 for mouse RAW 264.7 cells to IC50 for Trypanosoma brucei gambiense FeoITMAP/1893 trypomastigotes. The data set is classed as functional. The method in brief:
as §1

Data set [8] in a line: Mixed-type inhibition of Trypanosoma brucei TryR assessed as enzyme-substrate-inhibitor complex using TS2 as substrate in presence of NADPH by Lineweaver-Burk plot analysis. The method in brief:
(§2)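 Recombinant T. brucei TryR activity was followed as NADPH consumption at 340 nm with TS2 concentration varied, at 0, 10 and 40 µM inhibitor. Inhibition type and inhibitor constant were derived from Lineweaver–Burk plots.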

The subject of the next data set is Trypanosoma brucei. The data set can be described thus: Inhibition of Trypanosoma brucei TryR using TS2 as substrate at 40 uM in presence of NADPH by spectrophotometric analysis. The method, boiled down: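 Recombinant T. brucei TryR was screened with inhibitor at 40 µM in assay buffer containing 5% DMSO, at 40 or 100 µM TS2. Activity was followed as NADPH consumption at 340 nm and reported as percent inhibition against DMSO-matched controls.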

Data set [9] is described as follows: Mixed-type inhibition of Trypanosoma brucei TryR assessed as enzyme-inhibitor complex using TS2 as substrate in presence of NADPH by Lineweaver-Burk plot analysis. The method in brief: as §2

Consider `CCCCCCCCCCCCCCCCOP(=O)([O-])OCC[N+](C)(C)C` [MILTEFOSINE], for which the IC50 (usually the concentration at which inhibition is half-maximal) in the data set with Leishmania donovani [1] came out at 1.5 µM; in the data set with Leishmania donovani [3], 1.9 µM. Besides, the CC50 (commonly the concentration at which the toxic effect on the cells reaches its halfway point) at 72 h in [2] is above 100 µM.
With `CC(C)(C)OC(=O)NCCCCNC(=O)COn1nnc2ccccc21`, the IC50 (in data set [4]; with Leishmania donovani [1]; in the data set with Leishmania donovani [3]) was above 100 µM throughout. The CC50 at 72 h in data set [2] was above 100 µM.
Consider `Cl.NCCCNC(=O)COn1nnc2ccccc21`, for which the IC50 was above 100 µM in data set [4], 29.5 µM in the data set with Leishmania donovani [1] and above 100 µM in the data set with Leishmania donovani [3]. For the same compound, the “Ratio CC50/IC50” value in [5] is listed as 3. Moreover, the half-maximal cytotoxic concentration (CC50) at 72 h in data set [2] was above 100 µM.
Regarding `N=C(N)c1ccc(OCCCCCOc2ccc(C(=N)N)cc2)cc1` [PENTAMIDINE], the IC50 in [4] was 0.0021 µM. Besides, the CC50 at 72 h in [2] was above 100 µM.
Consider `Cl.Cl.Cl.NCCCNCCCCNCCCNC(=O)COn1nnc2ccccc21`, for which the IC50 in data set [4] came out at 13.8 µM; in the data set on Leishmania donovani [1] it was 38.6 µM; with Leishmania donovani [3], 10.9 µM. The results for the “Ratio CC50/IC50” value in [5], in data set [6] and in data set [7] were 3, 9 and 7, respectively. In addition, the CC50 at 72 h in data set [2] is above 100 µM.
As to `NCCCCNCCCN` [SPERMIDINE], the 50% inhibitory concentration (IC50) was 3.3 µM in data set [4], above 100 µM with Leishmania donovani [1] and 8.3 µM in the data set with Leishmania donovani [3]. The “Ratio CC50/IC50” value in data set [6] turned out to be 12; in data set [7], 29. Moreover, the CC50 at 72 h in data set [2] was above 100 µM.
In the case of `O=C(O)COn1nnc2ccccc21`, the IC50 (in data set [4]; with Leishmania donovani [1]; in the data set with Leishmania donovani [3]) was above 100 µM throughout. In [2], the CC50 at 72 h was above 100 µM.
In the case of `CC(C)(C)OC(=O)NCCCN(CCCCN(CCCNC(=O)COn1nnc2ccccc21)C(=O)OC(C)(C)C)C(=O)OC(C)(C)C`, the concentration for half-maximal inhibition (IC50) amounted to 3.5 µM in data set [4], 34.7 µM in the data set on Leishmania donovani [1] and 27 µM in the data set on Leishmania donovani [3]. Further, the figures for the “Ratio CC50/IC50” value in [5], in [6] and in data set [7] were 1, 1.4 and 10, respectively. In addition, the CC50 at 72 h in [2] was 37.4 µM.
As to `Cl.Cl.NCCCCN(CCCN)C(=O)COn1nnc2ccccc21`, the half-maximal inhibitory concentration (IC50) was 25.3 µM in data set [4], 23.4 µM in the data set with Leishmania donovani [1] and above 100 µM in the data set with Leishmania donovani [3]. Moreover, the “Ratio CC50/IC50” value in data set [5] and in data set [7] was 4 in each case. The CC50 at 72 h in data set [2] was above 100 µM.
In the case of `Cl.Cl.NCCCNCCCCNC(=O)COn1nnc2ccccc21`, the IC50 in data set [4] was 38.7 µM; in the data set with Leishmania donovani [1], above 100 µM; in the data set with Leishmania donovani [3] it was above 100 µM. The “Ratio CC50/IC50” value in data set [6] is on record as 9; in data set [7], 3. For the same compound, the half-maximal cytotoxic concentration (CC50) at 72 h in data set [2] is above 100 µM.
`CC(C)(C)OC(=O)NCCCCN(CCCNC(=O)COn1nnc2ccccc21)C(=O)OC(C)(C)C`: the concentration for half-maximal inhibition (IC50) in [4] turned out to be 1.2 µM; in the data set on Leishmania donovani [1], 67.8 µM; in the data set on Leishmania donovani [3] it was 60.5 µM. For the same compound, the results for the “Ratio CC50/IC50” value in data set [5], in data set [6] and in [7] were 1, 1.6 and 85, respectively. Further, in data set [2], the 50% cytotoxic concentration (CC50) at 72 h was above 100 µM.
`CC(C)(C)OC(=O)NCCCN(CCCCNC(=O)COn1nnc2ccccc21)C(=O)OC(C)(C)C`: the figures for the IC50 (in data set [4]; in the data set with Leishmania donovani [1]; with Leishmania donovani [3]) were 2 µM, 41.4 µM and above 100 µM, respectively. The “Ratio CC50/IC50” value was 2 in [5] and 50 in [7]. For the same compound, in data set [2], the CC50 at 72 h is above 100 µM.
Consider `Cl.NCCCCNC(=O)COn1nnc2ccccc21`, for which the values for the IC50 (in data set [4]; with Leishmania donovani [1]; in the data set with Leishmania donovani [3]) were 9.5 µM, above 100 µM and above 100 µM, respectively. The “Ratio CC50/IC50” value in data set [7] stood at 11. Moreover, the 50% cytotoxic concentration (CC50) at 72 h in [2] is above 100 µM.
Consider `CC(C)(C)OC(=O)NCCCNC(=O)COn1nnc2ccccc21`, for which the 50% inhibitory concentration (IC50) was 28.8 µM in data set [4], 56.7 µM in the data set on Leishmania donovani [1] and above 100 µM with Leishmania donovani [3]. The “Ratio CC50/IC50” value in [5] is 2; in data set [7], 3. The cytotoxic concentration (CC50) at 72 h in data set [2] is above 100 µM.
As for `Cl.Cl.NCCCCNCCCNC(=O)COn1nnc2ccccc21`, the IC50 in [4] is 72 µM; in the data set on Leishmania donovani [1] it was above 100 µM; in the data set on Leishmania donovani [3], above 100 µM. Also, the “Ratio CC50/IC50” value stood at 1.5 in data set [6] and 1 in data set [7]. The CC50 at 72 h in [2] was above 100 µM. In addition, the Ki (usually the dissociation constant of the complex between target and ligand, obtained from inhibition or displacement) stood at 16.8 µM in data set [8] and 6.7 µM in [9]. Moreover, in the data set on Trypanosoma brucei, the inhibition (in general, the share of the control response that was lost under treatment) stood at 80%.
As to `CC(C)(C)OC(=O)NCCCCN(CCCNC(=O)OC(C)(C)C)C(=O)COn1nnc2ccccc21`, the IC50 in data set [4] amounted to 3.2 µM; in the data set on Leishmania donovani [1], 3.1 µM; in the data set on Leishmania donovani [3] it was 11.5 µM. Further, the “Ratio CC50/IC50” value in data set [5] was found to be 4; in data set [6] it was 1; in data set [7], 4. In addition, the cytotoxic concentration (CC50) at 72 h in data set [2] was found to be 12.5 µM.

The values above are taken from ChEMBL document CHEMBL3867462, “Synthesis and in vitro antikinetoplastid activity of polyamine-hydroxybenzotriazole conjugates” (Bioorg Med Chem, 2017).
